# Measured values as given in ChEMBL document CHEMBL3124806, “Imidazopyridine-fused [1,3]-diazepinones: synthesis and antiproliferative activity” (Eur J Med Chem, 2014).
# Columns and labels:
# Assay type in all cases: functional
# [1] = tested on: SN12C; assay: Cytotoxicity against human SN12C cells assessed as cell growth at 10 uM after 48 hrs by SRB assay relative to untreated control; settings: read-out: Activity
# Method in brief: (§1)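 NCI-60 single-dose screen. Compounds were added to the cultures at 10 μM and incubated for 48 h. The end point was sulforhodamine B protein staining read spectrophotometrically. Growth is reported as percent of untreated control cells.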
# [2] = tested on: SNB-19; assay: Cytotoxicity against human SNB19 cells assessed as cell growth at 10 uM after 48 hrs by SRB assay relative to untreated control; settings: SNB-19, 48 h, read-out: Activity; method in brief: as §1
# [3] = tested on: A498; assay: Cytotoxicity against human A498 cells assessed as cell growth at 10 uM after 48 hrs by SRB assay relative to untreated control; settings: A498, 48 h, read-out: Activity
# Method in brief: (§2)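 NCI-60 panel screen at a single concentration of 10 μM with 48 h incubation. Cell density measured by sulforhodamine B protein-binding dye and read spectrophotometrically. Growth expressed as percent of untreated control cells.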
# [4] = tested on: SNB-75; assay: Cytotoxicity against human SNB75 cells assessed as cell growth at 10 uM after 48 hrs by SRB assay relative to untreated control; settings: SNB-75, 48 h, read-out: Activity; method in brief: as §1
# [5] = tested on: T47D; assay: Cytotoxicity against human T47D cells assessed as cell growth at 10 uM after 48 hrs by SRB assay relative to untreated control; settings: read-out: Activity; method in brief: as §1
# [6] = tested on: SR; assay: Cytotoxicity against human SR cells assessed as cell growth at 10 uM after 48 hrs by SRB assay relative to untreated control; settings: read-out: Activity; method in brief: as §1
# [7] = Cytotoxicity against human OVCAR5 cells assessed as cell growth at 10 uM after 48 hrs by SRB assay relative to untreated control; settings: OVCAR-5, 48 h, read-out: Activity
# Method in brief: (§3)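 NCI-60 one-dose screen: each agent added at 10 µM, cultures incubated 48 h. Endpoint by sulforhodamine B protein-binding dye read spectrophotometrically; growth expressed as percent of untreated control cells.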
# [8] = Cytotoxicity against human OVCAR4 cells assessed as cell growth at 10 uM after 48 hrs by SRB assay relative to untreated control; settings: OVCAR-4, 48 h, read-out: Activity; method in brief: as §3
# [9] = tested on: DU-145; assay: Cytotoxicity against human DU145 cells assessed as cell growth at 10 uM after 48 hrs by SRB assay relative to untreated control; settings: DU-145, 48 h, read-out: Activity; method in brief: as §2
# [10] = tested on: A549; assay: Cytotoxicity against human A549 cells assessed as cell growth at 10 uM after 48 hrs by SRB assay relative to untreated control; settings: A549, 48 h, read-out: Activity; method in brief: as §2
# [11] = tested on: ACHN; assay: Cytotoxicity against human ACHN cells assessed as cell growth at 10 uM after 48 hrs by SRB assay relative to untreated control; settings: read-out: Activity; method in brief: as §2
# [12] = tested on: MDA-MB-435; assay: Cytotoxicity against human MDA-MB-435 cells assessed as cell growth at 10 uM after 48 hrs by SRB assay relative to untreated control; settings: MDA-MB-435, 48 h, read-out: Activity; method in brief: as §3
# [13] = tested on: BT-549; assay: Cytotoxicity against human BT549 cells assessed as cell growth at 10 uM after 48 hrs by SRB assay relative to untreated control; settings: BT-549, 48 h, read-out: Activity; method in brief: as §2
# [14] = tested on: NCI-H322M; assay: Cytotoxicity against human NCI-H322M cells assessed as cell growth at 10 uM after 48 hrs by SRB assay relative to untreated control; settings: read-out: Activity; method in brief: as §3
# [15] = tested on: HCC 2998; assay: Cytotoxicity against human HCC2998 cells assessed as cell growth at 10 uM after 48 hrs by SRB assay relative to untreated control; settings: HCC 2998, 48 h, read-out: Activity; method in brief: as §2
# [16] = tested on: M14; assay: Cytotoxicity against human M14 cells assessed as cell growth at 10 uM after 48 hrs by SRB assay relative to untreated control; settings: M14, 48 h, read-out: Activity; method in brief: as §2
# [17] = Cytotoxicity against human Hs578T cells assessed as cell growth at 10 uM after 48 hrs by SRB assay relative to untreated control; settings: Hs-578T, read-out: Activity; method in brief: as §2
# [18] = tested on: CAKI-1; assay: Cytotoxicity against human Caki1 cells assessed as cell growth at 10 uM after 48 hrs by SRB assay relative to untreated control; settings: CAKI-1, 48 h, read-out: Activity; method in brief: as §2
# [19] = tested on: 786-0; assay: Cytotoxicity against human […] cells assessed as cell growth at 10 uM after 48 hrs by SRB assay relative to untreated control; settings: 786-0, 48 h, read-out: Activity; method in brief: as §2
# [20] = tested on: SF-539; assay: Cytotoxicity against human SF539 cells assessed as cell growth at 10 uM after 48 hrs by SRB assay relative to untreated control; settings: SF-539, 48 h, read-out: Activity; method in brief: as §3
# [21] = tested on: SW-620; assay: Cytotoxicity against human SW620 cells assessed as cell growth at 10 uM after 48 hrs by SRB assay relative to untreated control; settings: SW-620, 48 h, read-out: Activity; method in brief: as §1
# [22] = Cytotoxicity against human UACC257 cells assessed as cell growth at 10 uM after 48 hrs by SRB assay relative to untreated control; settings: UACC-257, 48 h, read-out: Activity; method in brief: as §1
# [23] = tested on: NCI-H226; assay: Cytotoxicity against human NCI-H226 cells assessed as cell growth at 10 uM after 48 hrs by SRB assay relative to untreated control; settings: NCI-H226, 48 h, read-out: Activity; method in brief: as §3
# [24] = tested on: OVCAR-8; assay: Cytotoxicity against human OVCAR8 cells assessed as cell growth at 10 uM after 48 hrs by SRB assay relative to untreated control; settings: OVCAR-8, 48 h, read-out: Activity; method in brief: as §3
# [25] = tested on: HCT-15; assay: Cytotoxicity against human HCT15 cells assessed as cell growth at 10 uM after 48 hrs by SRB assay relative to untreated control; settings: HCT-15, 48 h, read-out: Activity; method in brief: as §2
# [26] = tested on: NCI-H460; assay: Cytotoxicity against human NCI-H460 cells assessed as cell growth at 10 uM after 48 hrs by SRB assay relative to untreated control; settings: NCI-H460, 48 h, read-out: Activity; method in brief: as §3
# [27] = tested on: SK-MEL-28; assay: Cytotoxicity against human SK-MEL-28 cells assessed as cell growth at 10 uM after 48 hrs by SRB assay relative to untreated control; settings: SK-MEL-28, 48 h, read-out: Activity; method in brief: as §1
# [28] = tested on: HL-60(TB); assay: Cytotoxicity against human HL-60(TB) cells assessed as cell growth at 10 uM after 48 hrs by SRB assay relative to untreated control; settings: HL-60, 48 h, read-out: Activity
# Method in brief: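 NCI-60 human tumour cell line panel; a single 10 µM concentration was added to the cultures and incubated 48 h. Endpoint was sulforhodamine B protein-binding dye read spectrophotometrically, with growth reported as percent of untreated control cells.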
Compound,growth at 10 µM [1] [%],growth at 10 µM [2] [%],growth at 10 µM [3] [%],growth at 10 µM [4] [%],growth at 10 µM [5] [%],growth at 10 µM [6] [%],growth at 10 µM [7] [%],growth at 10 µM [8] [%],growth at 10 µM [9] [%],growth at 10 µM [10] [%],growth at 10 µM [11] [%],growth at 10 µM [12] [%],growth at 10 µM [13] [%],growth at 10 µM [14] [%],growth at 10 µM [15] [%],growth at 10 µM [16] [%],growth at 10 µM [17] [%],growth at 10 µM [18] [%],growth at 10 µM [19] [%],growth at 10 µM [20] [%],further results
O=C1c2c(nc3ccccn23)NC(=O)N2CCC[C@@H]12,106,104,88.5,96.5,92.8,126,101,104,100,98,101,94.9,82.8,106,105,94.8,94.6,97.9,98.6,91.7,growth at 10 µM [21]: 106%; growth at 10 µM [22]: 91%; growth at 10 µM [23]: 100%; growth at 10 µM [24]: 94.2%; growth at 10 µM [25]: 99.9%; growth at 10 µM [26]: 105%; growth at 10 µM [27]: 106%
Cc1ccc(C2=Nc3nc4ccccn4c3C(=O)[C@H](Cc3ccccc3)N2)cc1,104,96.4,101,80.2,96.5,89.7,99.2,102,117,94.9,92.1,46.8,88.3,104,106,97.7,96.2,76.8,106,98.8,growth at 10 µM [28]: 116%; growth at 10 µM [21]: 102%; growth at 10 µM [22]: 91.1%; growth at 10 µM [23]: 88.2%; growth at 10 µM [24]: 92.9%; growth at 10 µM [25]: 78%; growth at 10 µM [26]: 103%; growth at 10 µM [27]: 109%
Cc1ccccc1C1=Nc2nc3ccccn3c2C(=O)[C@H](Cc2ccccc2)N1,107,109,98.2,70.8,104,122,101,98.7,113,91.7,94.5,98.8,96.9,106,99.9,102,102,88.8,101,99.4,growth at 10 µM [28]: 125%; growth at 10 µM [21]: 103%; growth at 10 µM [22]: 87.3%; growth at 10 µM [23]: 99%; growth at 10 µM [24]: 92.8%; growth at 10 µM [25]: 100%; growth at 10 µM [26]: 103%; growth at 10 µM [27]: 113%
O=C1c2c(nc3ccccn23)N=C(c2ccccc2)N2CCC[C@@H]12,99.6,103,89.3,88.3,93.6,118,94.2,95.2,97,96.3,97.9,101,99.1,106,94.7,96.5,96.7,95.4,97.9,89.8,growth at 10 µM [28]: 129%; growth at 10 µM [21]: 102%; growth at 10 µM [22]: 94.5%; growth at 10 µM [23]: 94.9%; growth at 10 µM [24]: 98.7%; growth at 10 µM [25]: 93.8%; growth at 10 µM [26]: 103%; growth at 10 µM [27]: 108%
COc1ccc(C2=Nc3nc4ccccn4c3C(=O)[C@H](Cc3ccccc3)N2)cc1,113,103,112,77.5,98.8,105,107,112,111,109,101,51.4,85.3,106,96.4,98.3,96.4,87.7,101,97.2,growth at 10 µM [21]: 100%; growth at 10 µM [22]: 92.3%; growth at 10 µM [23]: 98.6%; growth at 10 µM [24]: 91.4%; growth at 10 µM [25]: 101%; growth at 10 µM [26]: 104%; growth at 10 µM [27]: 98.1%
O=C1Nc2nc3ccccn3c2C(=O)[C@H](Cc2ccccc2)N1,105,103,94,79.1,103,107,95,111,104,98.6,97,96.4,96.9,103,97.5,93,102,96.2,99.2,95.9,growth at 10 µM [28]: 116%; growth at 10 µM [21]: 101%; growth at 10 µM [22]: 89.8%; growth at 10 µM [23]: 104%; growth at 10 µM [24]: 95.8%; growth at 10 µM [25]: 94.6%; growth at 10 µM [26]: 103%; growth at 10 µM [27]: 114%
Cc1ccc(C2=Nc3nc4ccccn4c3C(=O)[C@@H]3CCCN23)cc1,101,92.2,68.5,90,89.8,88.5,91.1,98.2,97.4,92.7,93.9,91.1,94.2,104,99.4,94.8,94,91.8,98.1,92.5,growth at 10 µM [28]: 125%; growth at 10 µM [21]: 101%; growth at 10 µM [22]: 98.8%; growth at 10 µM [23]: 86.5%; growth at 10 µM [24]: 98.1%; growth at 10 µM [25]: 95.3%; growth at 10 µM [26]: 102%; growth at 10 µM [27]: 108%
